Laboratory results published in ChEMBL document CHEMBL1148648, “Novel 1,3-disubstituted 8-(1-benzyl-1H-pyrazol-4-yl) xanthines: high affinity and selective A2B adenosine receptor antagonists” (J Med Chem, 2006).

Tests used:
[1] = target: Adenosine receptors; A1 & A2b (Homo sapiens) (UniProt P30542+P29275); test: Selectivity for human adenosine A2b receptor over adenosine A1 receptor; type: protein assay
[2] = target: Adenosine A2 receptor (Homo sapiens) (UniProt P29275+P29274); test: Selectivity for human adenosine A2b receptor over adenosine A2a receptor; type: protein assay
Adenosine receptor A2b = target: T1, Adenosine receptor A2b (Homo sapiens, UniProt P29275); test: Displacement of [3H]ZM241385 from human adenosine A2b receptor expressed in HEK cells; type: cell-based, HEK293
T1 sequence (P29275 whole entry): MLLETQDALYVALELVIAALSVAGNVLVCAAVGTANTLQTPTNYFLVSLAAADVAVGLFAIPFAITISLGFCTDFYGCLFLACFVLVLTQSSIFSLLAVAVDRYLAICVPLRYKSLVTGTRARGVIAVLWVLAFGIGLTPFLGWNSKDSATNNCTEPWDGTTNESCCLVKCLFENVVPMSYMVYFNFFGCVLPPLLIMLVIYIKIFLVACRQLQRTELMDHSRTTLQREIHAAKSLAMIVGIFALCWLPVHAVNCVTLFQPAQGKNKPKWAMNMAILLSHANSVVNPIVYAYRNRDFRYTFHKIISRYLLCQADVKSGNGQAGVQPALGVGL

Adenosine receptor A2a = Adenosine receptor A2a (Homo sapiens, UniProt P29274); test: Displacement of [3H]ZM-241385 from human adenosine A2a receptor expressed in HEK cells; type: cell-based, HEK293
Chain of Adenosine receptor A2a (P29274 whole entry): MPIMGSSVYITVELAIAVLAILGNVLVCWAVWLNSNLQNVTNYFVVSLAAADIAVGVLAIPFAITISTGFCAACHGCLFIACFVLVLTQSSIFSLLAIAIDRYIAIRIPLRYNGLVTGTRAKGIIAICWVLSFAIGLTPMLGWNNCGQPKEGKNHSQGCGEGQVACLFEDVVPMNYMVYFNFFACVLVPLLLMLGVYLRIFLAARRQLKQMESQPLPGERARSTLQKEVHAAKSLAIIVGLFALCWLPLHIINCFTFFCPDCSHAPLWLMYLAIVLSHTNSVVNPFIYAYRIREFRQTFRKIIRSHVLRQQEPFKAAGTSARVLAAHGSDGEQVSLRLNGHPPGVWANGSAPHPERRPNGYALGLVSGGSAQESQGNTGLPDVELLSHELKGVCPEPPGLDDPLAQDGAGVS

Adenosine receptor A1 = target: T2, Adenosine receptor A1 (Homo sapiens, UniProt P30542); test: Displacement of [3H]CPX from human adenosine A1 receptor expressed in CHO cells
T2 sequence (P30542 whole entry): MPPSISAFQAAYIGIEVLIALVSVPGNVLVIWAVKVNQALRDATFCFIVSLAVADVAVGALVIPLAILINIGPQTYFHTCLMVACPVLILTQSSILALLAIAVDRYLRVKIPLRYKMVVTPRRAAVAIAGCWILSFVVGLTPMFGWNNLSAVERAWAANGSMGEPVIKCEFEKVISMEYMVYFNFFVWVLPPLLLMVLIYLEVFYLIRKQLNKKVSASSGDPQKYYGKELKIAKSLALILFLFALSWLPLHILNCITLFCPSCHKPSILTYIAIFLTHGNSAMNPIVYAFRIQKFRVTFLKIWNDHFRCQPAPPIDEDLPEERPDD

Adenosine receptor A3 = target: T3, Adenosine receptor A3 (Homo sapiens, UniProt P0DMS8); test: Displacement of [125I]AB-MECA from human adenosine A3 receptor expressed in CHO cells; type: cell-based
T3 sequence (P0DMS8 whole entry): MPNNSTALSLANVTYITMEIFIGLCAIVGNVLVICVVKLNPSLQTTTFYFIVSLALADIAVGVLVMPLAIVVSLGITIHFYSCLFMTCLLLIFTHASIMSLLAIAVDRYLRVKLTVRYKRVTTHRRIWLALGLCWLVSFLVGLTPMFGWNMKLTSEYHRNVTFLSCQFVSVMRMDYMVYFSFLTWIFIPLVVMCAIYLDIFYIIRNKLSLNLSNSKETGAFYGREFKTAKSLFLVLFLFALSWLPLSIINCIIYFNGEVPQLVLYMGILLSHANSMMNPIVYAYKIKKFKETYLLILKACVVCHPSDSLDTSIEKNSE
Procedure, shortened: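 Membranes from CHO cells stably expressing human A3 receptor, prepared like the A2B membranes. Incubated 90 min at 25 °C with gentle agitation, then filtered and washed 4× in ice-cold TM buffer. Nonspecific binding was defined with 1 µM IB-MECA.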

[3] = target: Adenosine receptors; A2b & A3 (Homo sapiens) (UniProt P29275+P0DMS8); test: Selectivity for human adenosine A2b receptor over adenosine A3 receptor; type: protein assay

| Compound | Ratio Ki [1] | Ratio Ki [2] | Ki (Adenosine receptor A2b) [nM] | Ki (Adenosine receptor A2a) [nM] | Ki (Adenosine receptor A1) [nM] | Ki (Adenosine receptor A3) [nM] | Ratio Ki [3] |
| --- | --- | --- | --- | --- | --- | --- | --- |
| CCCn1c(=O)c2nc(-c3cnn(Cc4cc(Cl)ccc4Cl)c3)[nH]c2n(CCC)c1=O | 6 | 2 | – | – | – | – | – |
| CCCn1c(=O)c2nc(-c3cnn(Cc4cccc(C)c4F)c3)[nH]c2n(CCC)c1=O | 9 | 10 | – | – | – | – | – |
| Cn1c(=O)c2nc(-c3cnn(Cc4ccccc4)c3)[nH]c2n(C)c1=O | 2 | 1 | 2300 | 3500 | > 6000 | – | – |
| CCCn1c(=O)c2nc(-c3cnn(-c4ccccc4)c3)[nH]c2n(CCC)c1=O | 2 | 2 | – | – | – | – | – |
| CCCn1c(=O)c2nc(-c3cnn(Cc4ccc(C(F)(F)F)cc4)c3)[nH]c2n(CCC)c1=O | 2 | 7 | 20 | 150 | 41 | – | – |
| CCCCn1c(=O)c2nc(-c3cnn(Cc4ccccc4)c3)[nH]c2n(CCCC)c1=O | 1 | 1 | – | – | – | – | – |
| CC(C)Cn1c(=O)c2nc(-c3cnn(Cc4ccccc4)c3)[nH]c2n(CC(C)C)c1=O | 0.5 | 1 | – | – | – | – | – |
| CCCn1c(=O)c2nc(-c3cnn(Cc4ccccc4F)c3)[nH]c2n(CCC)c1=O | 0.6 | 2 | – | – | – | – | – |
| CCCn1c(=O)c2[nH]c(-c3cnn(Cc4cccc(F)c4)c3)nc2n(CCC)c1=O | 13 | 18 | 14 | 230 | 170 | 56 | 4 |
| CCn1c(=O)c2nc(-c3cnn(Cc4cccc(F)c4)c3)[nH]c2n(CC)c1=O | 76 | 58 | 5 | 290 | 380 | – | – |
| CCCn1c(=O)c2nc(-c3cnn(Cc4ccc(F)cc4)c3)[nH]c2n(CCC)c1=O | 1 | 5 | – | – | – | – | – |
| CCCn1c(=O)c2nc(-c3cnn(Cc4ccccc4OC)c3)[nH]c2n(CCC)c1=O | 2 | 4 | – | – | – | – | – |
| CCCn1c(=O)c2nc(-c3cnn(CCc4ccccc4)c3)[nH]c2n(CCC)c1=O | 0.2 | 7 | 74 | 570 | 17 | – | – |
| CCCn1c(=O)c2nc(-c3cnn(Cc4cc(C(F)(F)F)ccc4Cl)c3)[nH]c2n(CCC)c1=O | 54 | 63 | 22 | 1400 | 1200 | 2800 | 129 |
| Cn1c(=O)c2[nH]c(-c3cnn(Cc4cccc(F)c4)c3)nc2n(C)c1=O | 17 | 7 | 27 | 200 | 460 | – | – |
| CCCn1c(=O)c2nc(-c3cnn(Cc4ccc(OC)cc4)c3)[nH]c2n(CCC)c1=O | 2 | 1 | – | – | – | – | – |
| Cn1c(=O)c2nc(-c3cnn(Cc4cccc(C(F)(F)F)c4)c3)[nH]c2n(C)c1=O | 990 | 690 | 1 | 690 | 990 | 1000 | 1000 |
| CCCn1c(=O)c2nc(-c3cnn(Cc4ccccc4C(F)(F)F)c3)[nH]c2n(CCC)c1=O | 1 | 6 | – | – | – | – | – |
| CCCn1c(=O)c2[nH]c(-c3cc(NC(=O)Cc4ccc(OC)c(OC)c4)nn3C)nc2n(CCC)c1=O | – | – | – | > 1000 | > 1000 | > 1000 | – |
| CCCn1c(=O)c2nc(-c3cnn(Cc4ccc(Cl)cc4)c3)[nH]c2n(CCC)c1=O | 0.5 | 4 | 18 | 88 | 7 | – | – |
